Experimental data taken from ChEMBL document CHEMBL1141228, “Conformationally constrained CCK4 analogues incorporating IBTM and BTD beta-turn mimetics” (J Med Chem, 2005).
pIC50: −log10 of the molar value.

How the values were obtained:
[1] = target: T1, Cholecystokinin receptor type A (Rattus norvegicus, UniProt P30551); assay: Displacement of [3H]propionylCCK8 from rat pancreatic CCK1
T1 sequence (P30551 whole entry): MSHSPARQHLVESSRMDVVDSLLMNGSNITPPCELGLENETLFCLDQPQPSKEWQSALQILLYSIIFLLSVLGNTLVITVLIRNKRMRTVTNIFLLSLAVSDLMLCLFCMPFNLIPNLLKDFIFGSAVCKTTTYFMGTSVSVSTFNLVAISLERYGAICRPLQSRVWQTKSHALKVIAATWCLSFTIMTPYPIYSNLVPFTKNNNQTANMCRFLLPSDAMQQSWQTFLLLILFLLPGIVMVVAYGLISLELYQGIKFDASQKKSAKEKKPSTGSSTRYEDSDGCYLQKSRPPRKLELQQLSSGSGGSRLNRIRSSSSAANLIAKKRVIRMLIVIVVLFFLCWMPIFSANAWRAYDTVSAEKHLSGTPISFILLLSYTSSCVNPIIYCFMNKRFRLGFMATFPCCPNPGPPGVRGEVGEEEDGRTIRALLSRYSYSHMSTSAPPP
Procedure, shortened: (§1)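 Binding run on rat tissue homogenates: pancreas for CCK1, cerebral cortex for CCK2. Seven concentrations of test compound, each in duplicate. Values are means or mean ± SEM of at least three experiments.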

[2] = target: T2, Gastrin/cholecystokinin type B receptor (Rattus norvegicus, UniProt P30553); assay: Displacement of [3H]propionylCCK8 from rat cerebral cortex CCK2; type: tissue-based; procedure, shortened: as §1
T2 sequence (P30553 whole entry): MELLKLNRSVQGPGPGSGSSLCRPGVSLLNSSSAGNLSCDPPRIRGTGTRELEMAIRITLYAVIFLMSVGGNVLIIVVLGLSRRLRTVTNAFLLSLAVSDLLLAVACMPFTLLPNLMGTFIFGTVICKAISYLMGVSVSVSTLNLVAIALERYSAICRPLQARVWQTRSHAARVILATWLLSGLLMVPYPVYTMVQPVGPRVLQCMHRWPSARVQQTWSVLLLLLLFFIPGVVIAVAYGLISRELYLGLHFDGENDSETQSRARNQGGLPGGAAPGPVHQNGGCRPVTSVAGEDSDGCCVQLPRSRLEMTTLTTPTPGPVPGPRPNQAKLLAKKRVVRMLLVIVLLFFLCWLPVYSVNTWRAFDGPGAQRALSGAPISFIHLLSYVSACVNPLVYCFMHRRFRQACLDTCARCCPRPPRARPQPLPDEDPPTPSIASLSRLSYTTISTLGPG

Cholecystokinin receptor = target: T3, Cholecystokinin receptor (Rattus norvegicus, UniProt P30551+P30553); assay: Antagonizing activity of CCK8 induced amylase secretion from rat pancreatic acini
T3 sequence (P30551 whole entry): T1 sequence (P30551 whole entry)
T3 sequence (P30553 whole entry): T2 sequence (P30553 whole entry)
Procedure, shortened: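 Rat pancreas digested with collagenase (70 U/mL) in three 10-min incubations at 37 °C under O2 to give dispersed acini. Acini incubated 30 min at 37 °C under pure O2 with agitation, 0.1 nM CCK8 as stimulus, test compound at increasing concentrations. Amylase measured by kit; release expressed as percent of acinar amylase; percent inhibition computed against vehicle control; IC50 derived.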

SMILES	pIC50 [1]	pIC50 [2]	IC50 (Cholecystokinin receptor) [nM]
CC(C)(C)OC(=O)N[C@H](Cc1c[nH]c2ccccc12)C(=O)N[C@@H]1C[C@H]2c3[nH]c4ccccc4c3C[C@H](C(=O)N[C@@H](Cc3ccccc3)C(N)=O)N2C1=O	7.59	< 5.00	829
CC(C)(C)OC(=O)N[C@H](Cc1c[nH]c2ccccc12)C(=O)N[C@H]1CC[C@@H]2SC[C@@H](C(=O)N[C@@H](Cc3ccccc3)C(N)=O)N2C1=O	< 6.00	< 5.00	
CC(C)(C)OC(=O)N[C@H](Cc1c[nH]c2ccccc12)C(=O)N[C@H]1C[C@@H]2c3[nH]c4ccccc4c3C[C@@H](C(=O)N[C@@H](Cc3ccccc3)C(N)=O)N2C1=O	6.09	< 5.00	
O=C(N[C@H]1C[C@@H]2c3[nH]c4ccccc4c3C[C@@H](C(=O)N[C@@H](Cc3ccccc3)C(=O)O)N2C1=O)OCc1ccccc1		< 5.00	
CC(C)(C)OC(=O)N[C@@H](Cc1c[nH]c2ccccc12)C(=O)N[C@H]1C[C@@H]2c3[nH]c4ccccc4c3C[C@@H](C(=O)N[C@H](Cc3ccccc3)C(N)=O)N2C1=O	< 6.00	6.28	
CC(C)(C)OC(=O)N[C@@H](Cc1c[nH]c2ccccc12)C(=O)N[C@H]1CC[C@@H]2SC[C@@H](C(=O)N[C@@H](Cc3ccccc3)C(N)=O)N2C1=O	< 6.00	< 5.00	
CC(C)(C)OC(=O)N[C@@H](Cc1c[nH]c2ccccc12)C(=O)N[C@H]1CC[C@@H]2SC[C@@H](C(=O)N[C@H](Cc3ccccc3)C(N)=O)N2C1=O	< 6.00	< 5.00	
CC(C)(C)OC(=O)N[C@@H](Cc1c[nH]c2ccccc12)C(=O)N[C@@H]1C[C@H]2c3[nH]c4ccccc4c3C[C@H](C(=O)N[C@H](Cc3ccccc3)C(N)=O)N2C1=O	< 6.00	< 5.00	
COC(=O)[C@@H](Cc1ccccc1)NC(=O)[C@@H]1Cc2c([nH]c3ccccc23)[C@H]2C[C@H](NC(=O)[C@@H](Cc3c[nH]c4ccccc34)NC(=O)OC(C)(C)C)C(=O)N21	< 5.00	< 5.00	
CC(C)(C)OC(=O)N[C@H](Cc1c[nH]c2ccccc12)C(=O)N[C@H]1C[C@@H]2c3[nH]c4ccccc4c3C[C@@H](C(=O)N[C@H](Cc3ccccc3)C(N)=O)N2C1=O	< 6.00	6.03	
CC(C)(C)OC(=O)N[C@@H](Cc1c[nH]c2ccccc12)C(=O)N[C@@H]1C[C@H]2c3[nH]c4ccccc4c3C[C@H](C(=O)N[C@@H](Cc3ccccc3)C(N)=O)N2C1=O	7.26	< 5.00	130
CC(C)(C)OC(=O)N[C@H](Cc1c[nH]c2ccccc12)C(=O)N[C@@H]1C[C@H]2c3[nH]c4ccccc4c3C[C@H](C(=O)N[C@H](Cc3ccccc3)C(N)=O)N2C1=O	6.24	< 5.00	
CC(C)(C)OC(=O)N[C@H](Cc1c[nH]c2ccccc12)C(=O)N[C@H]1CC[C@@H]2SC[C@@H](C(=O)N[C@H](Cc3ccccc3)C(N)=O)N2C1=O	< 6.00	< 5.00	
COC(=O)[C@H](Cc1ccccc1)NC(=O)[C@@H]1Cc2c([nH]c3ccccc23)[C@H]2C[C@H](NC(=O)[C@H](Cc3c[nH]c4ccccc34)NC(=O)OC(C)(C)C)C(=O)N21	< 5.00	< 5.00	
CC(C)(C)OC(=O)N[C@@H](Cc1c[nH]c2ccccc12)C(=O)N[C@H]1C[C@@H]2c3[nH]c4ccccc4c3C[C@@H](C(=O)N[C@@H](Cc3ccccc3)C(N)=O)N2C1=O	6.20	< 5.00	
CSCC[C@H](NC(=O)[C@H](Cc1c[nH]c2ccccc12)NC(=O)OC(C)(C)C)C(=O)N[C@@H](CC(=O)O)C(=O)N[C@@H](Cc1ccccc1)C(N)=O	5.74		
